Published values of several laboratories.
Each line is one published result; the experiments were not run side by side.
Effect on: metabolic stability
Species: human

OCc1ccc(-c2nn(Cc3ccccc3)c3ccccc23)o1 — half-life (hepatocytes): 6.6 min
CCOc1ccc(Nc2c3c(nc4ccccc24)CCC3)cc1 — half-life (liver microsomes; 0.5 µM): 47 min
O=c1c2cc(Cl)c(CO)cc2[nH]c(=S)n1Cc1cccnc1 — half-life (liver microsomes; 1 µM; pH 7.4): 57.1 min
O=C(O)Cc1ccccc1Nc1c(Cl)cccc1Cl — half-life (liver microsomes; 1 µM): 12 min
O=C1CCC(N2Cc3cc(C4CCN(Cc5ccccc5)CC4)ccc3C2=O)C(=O)N1 (stereo not shown) — half-life (liver microsomes; 1 µM): > 60 min
CN1CCC(Oc2ccc3c(=O)c4c(F)cc(Cl)cc4[nH]c3c2)CC1 — half-life (liver microsomes; 1 µM; pH 7.4): 55.7 min
Cc1ccc(OCC(=O)N[C@@H](Cc2c[nH]c3ccccc23)C(=O)OC(C)C)cc1 — half-life (liver microsomes; 20 mM): 352 min
Cc1ncsc1-c1ccc([C@H](CC(=O)N2CC3(C2)CN(c2ccc(C#Cc4ccc(C(=O)N5CCC(n6cc(-c7ccc8c(c7)CCN8C(=O)Cc7cccc(OC(F)(F)F)c7)c7c(N)ncnc76)CC5)cc4)cn2)C3)NC(=O)[C@@H]2C[C@@H](O)CN2C(=O)[C@@H](NC(=O)C2(F)CC2)C(C)(C)C)cc1 — half-life (hepatocytes; 1 µM): > 120 min
CC(C)C(=O)OCc1cc2[nH]c(=S)n(Cc3cccnc3)c(=O)c2cc1Cl — half-life (liver microsomes; 1 µM; pH 7.4): < 5 min
O=C(O)Cc1ccccc1Nc1c(Cl)cccc1Cl — half-life (liver microsomes; 2 µM; pH 7.4): 8.3 min
Cc1[nH]c(C)c(S(=O)(=O)Nc2ccc(C(F)(F)F)c(Cl)c2)c1C(=O)N(C)C — half-life (liver microsomes): 8.7 min
O=c1c2cc(Cl)ccc2[nH]c(=S)n1Cc1ccc(-c2nnn[nH]2)nc1 — half-life (liver microsomes; 1 µM; pH 7.4): > 186 min
O=c1c2ccc(Oc3cccc(OC(F)(F)F)c3)cc2[nH]c2cc(Cl)cc(F)c12 — half-life (liver microsomes; 1 µM; pH 7.4): > 60 min
O=C(N1CCCCC1)C12CC(c3ccccc3)(C1)C2 — half-life (liver microsomes; 2 µM; pH 7.4): 70.2 min
CCN(CC)CCNC(=O)c1c(C)[nH]c(/C=C2\C(=O)Nc3ccc(F)cc32)c1C — half-life (liver microsomes; 1 µM; pH 7.4): 27.5 min
Cc1cc2c(C(=O)O)cccc2n1-c1nc2c(c(NCc3ccccc3)n1)CCCN2 — half-life (liver microsomes; 1 µM; pH 7.4): > 120 min
O=c1c2ccccc2[nH]c2cc(Oc3ccc(OC(F)(F)F)cc3)ccc12 — half-life (liver microsomes; 1 µM; pH 7.4): > 60 min
NCc1ccc(-c2nn(Cc3ccccc3)c3ccccc23)o1 — half-life (liver microsomes): 34 min
CCCN(CCC)CCCOc1ccc2c(=O)c3c([nH]c2c1)CCCC3 — half-life (liver microsomes; 1 µM; pH 7.4): 37.3 min
C=CCn1c(=O)c2cnc(Nc3ccc(N4CCN(C)CC4)cc3)nc2n1-c1ccc2c(n1)[C@@](O)(CC)CC2 — half-life (liver microsomes): 23 min
O=c1c2c([nH]c3cc(Oc4ccc(OC(F)(F)F)cc4)c(F)cc13)CCCC2 — half-life (liver microsomes; 1 µM; pH 7.4): 19.1 min
Cc1cccc(CNC(=O)c2cn(CCNC(=O)c3ccccc3Sc3c([N+](=O)[O-])ncn3C)c3cc4c(cc3c2=O)OCO4)n1 — half-life (blood; 1 µM; whole blood): 509 min
CCCN(CCC)CCNc1ccc2c(=O)c3c([nH]c2c1)CCCC3 — half-life (liver microsomes; 1 µM; pH 7.4): > 60 min
Cc1[nH]c(C)c(S(=O)(=O)Nc2ccc(C(F)(F)F)c(Cl)c2Cl)c1C(=O)N1CCC(F)(F)C1 — half-life (liver microsomes): 94 min
O=c1c2c([nH]c3cc(Oc4ccc(OC(F)(F)F)cc4)ccc13)CCCC2 — half-life (liver microsomes; 1 µM; pH 7.4): 26.8 min
CN(C)CC(=O)OCc1cc2[nH]c(=S)n(Cc3cccnc3)c(=O)c2cc1Cl — half-life (liver microsomes; 1 µM; pH 7.4): < 5 min
CN(C)CCOc1ccc2c(=O)c3c([nH]c2c1)CCCC3 — half-life (liver microsomes; 1 µM; pH 7.4): > 60 min
COc1cc(-c2cc(C(C)=O)n3ccccc23)c(OC)cc1Cn1ccnc1 — half-life (liver microsomes; pH 7.4): > 120 min
